Measured values as given in ChEMBL document CHEMBL1649176, “Contribution of oxidative damage to antimicrobial lethality” (2009).
Values after ≈ are worked out from the molar mass of the structure shown. Active and inactive are the calls of the source. The calls are words filed in the database; no cut-off is given here.

What was measured:
Escherichia coli [1] = test: Antimicrobial activity against Escherichia coli K-12 BW25113 by broth dilution method; assay type: functional
In short: (§1)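 Broth dilution in LB medium, about 10^5 bacteria per 1-ml tube, with drug concentrations rising in 50% increments. Tubes were incubated overnight at 37°C and read visually. MIC was the lowest concentration that prevented visible growth.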

Escherichia coli [2] = test: Antimicrobial activity against sodB gene-deficient Escherichia coli K-12 DKsodB by broth dilution method; assay type: functional; in short: as §1
Escherichia coli [3] = test: Antimicrobial activity against sodA gene-deficient Escherichia coli K-12 3144 by broth dilution method; assay type: functional; in short: as §1
Escherichia coli [4] = test: Antimicrobial activity against sodB gene-deficient Escherichia coli K-12 3145 by broth dilution method; assay type: functional; in short: as §1
Escherichia coli [5] = test: Antimicrobial activity against sodA, sodB gene-deficient Escherichia coli K-12 3156 by broth dilution method; assay type: functional; in short: as §1
Escherichia coli [6] = test: Antimicrobial activity against katG gene-deficient Escherichia coli K-12 3157 by broth dilution method; assay type: functional; in short: as §1
Escherichia coli [7] = test: Antimicrobial activity against ahpC gene-deficient Escherichia coli K-12 3200 by broth dilution method; assay type: functional; in short: as §1
Escherichia coli [8] = test: Antimicrobial activity against katG,katE gene-deficient Escherichia coli K-12 3201 by broth dilution method; assay type: functional; in short: as §1
Escherichia coli [9] = test: Antimicrobial activity against katE gene-deficient Escherichia coli K-12 3202 by broth dilution method; assay type: functional; in short: as §1
Escherichia coli [10] = test: Bactericidal activity against Escherichia coli K-12 BW25113 after 18 hrs; assay type: functional; conditions: K-12 BW25113, 18 h
Escherichia coli [11] = test: Bactericidal activity against sodB gene-deficient Escherichia coli K-12 DK after 18 hrs; assay type: functional
Escherichia coli [12] = test: Bactericidal activity against sodA gene-deficient Escherichia coli K-12 3144 after 18 hrs; assay type: functional; conditions: K-12 3144, 18 h
Escherichia coli [13] = test: Bactericidal activity against sodB gene-deficient Escherichia coli K-12 3145 after 18 hrs; assay type: functional; conditions: K-12 3145, 18 h
Escherichia coli [14] = test: Bactericidal activity against sodA, sodB gene-deficient Escherichia coli K-12 3156 after 18 hrs; assay type: functional; conditions: K-12 3156, 18 h
Escherichia coli [15] = test: Bactericidal activity against katG gene-deficient Escherichia coli K-12 3157 after 18 hrs; assay type: functional; conditions: K-12 3157, 18 h
Escherichia coli [16] = test: Bactericidal activity against ahpC gene-deficient Escherichia coli K-12 3200 after 18 hrs; assay type: functional; conditions: K-12 3200, 18 h
Escherichia coli [17] = test: Bactericidal activity against katG,katE gene-deficient Escherichia coli K-12 3201 after 18 hrs; assay type: functional; conditions: K-12 3201, 18 h
Escherichia coli [18] = test: Bactericidal activity against katE gene-deficient Escherichia coli K-12 3202 after 18 hrs; assay type: functional; conditions: K-12 3202, 18 h
Escherichia coli [19] = test: Bactericidal activity against sodA gene-deficient Escherichia coli K-12 3144 at 0.4 ug/ml; assay type: functional, organism-based
Escherichia coli [20] = test: Bactericidal activity against sodA gene-deficient Escherichia coli K-12 3144 after 2 hrs; assay type: functional, organism-based
Escherichia coli [21] = test: Bactericidal activity against sodB gene-deficient Escherichia coli K-12 3145 at 0.4 ug/ml; assay type: functional, organism-based
Escherichia coli [22] = test: Bactericidal activity against sodB gene-deficient Escherichia coli K-12 3145 after 2 hrs; assay type: functional, organism-based
Escherichia coli [23] = test: Bactericidal activity against sodB gene-deficient Escherichia coli K-12 DKsodB at 0.4 ug/ml; assay type: functional, organism-based
Escherichia coli [24] = test: Bactericidal activity against sodB gene-deficient Escherichia coli K-12 DKsodB after 2 hrs; assay type: functional, organism-based
Escherichia coli [25] = test: Bactericidal activity against sodA, sodB gene-deficient Escherichia coli K-12 3156 at 0.4 ug/ml relative to wild-type; assay type: functional
Escherichia coli [26] = test: Bactericidal activity against sodA, sodB gene-deficient Escherichia coli K-12 3156 after 2 hrs relative to wild-type; assay type: functional
Escherichia coli [27] = test: Bactericidal activity against katG gene-deficient Escherichia coli K-12 3157 at 10 times MIC relative to wild-type; assay type: functional
Escherichia coli [28] = test: Bactericidal activity against katG gene-deficient Escherichia coli K-12 3157 after 2 hrs relative to wild-type; assay type: functional
Escherichia coli [29] = test: Bactericidal activity against katG,katE gene-deficient Escherichia coli K-12 3201 at 10 times MIC relative to wild-type; assay type: functional
Escherichia coli [30] = test: Bactericidal activity against katG,katE gene-deficient Escherichia coli K-12 3201 after 2 hrs relative to wild-type; assay type: functional
Escherichia coli [31] = test: Bactericidal activity against katG gene-deficient Escherichia coli K-12 3157 at 10 times MIC pretreated with 250 uM bipyridyl relative to wild-type; assay type: functional
Escherichia coli [32] = test: Bactericidal activity against katG gene-deficient Escherichia coli K-12 3157 at 10 times MIC pretreated with 100 mM thiourea relative to wild-type; assay type: functional
Escherichia coli [33] = test: Bactericidal activity against katG gene-deficient Escherichia coli K-12 3157 after 2 hrs pretreated with 250 uM bipyridyl relative to wild-type; assay type: functional
Escherichia coli [34] = test: Bactericidal activity against katG gene-deficient Escherichia coli K-12 3157 after 2 hrs pretreated with 100 mM thiourea relative to wild-type; assay type: functional
Escherichia coli [35] = test: Bactericidal activity against Escherichia coli K-12 BW25113 at 100 times MIC; assay type: functional, organism-based
Escherichia coli [36] = test: Bactericidal activity against katG gene-deficient Escherichia coli K-12 3157 at 100 times MIC; assay type: functional, organism-based
Escherichia coli [37] = test: Bactericidal activity against ahpC gene-deficient Escherichia coli K-12 3200 at 100 times MIC; assay type: functional, organism-based
Escherichia coli [38] = test: Bactericidal activity against katG,katE gene-deficient Escherichia coli K-12 3201 at 100 times MIC; assay type: functional, organism-based

## NC[C@H]1O[C@H](O[C@H]2[C@H](O)[C@@H](O[C@H]3O[C@H](CO)[C@@H](O)[C@H](N)[C@H]3O)[C@H](N)C[C@@H]2N)[C@H](O)[C@@H](O)[C@@H]1O [KANAMYCIN]
Escherichia coli [1]
  MIC: 0.6 µg/mL
Escherichia coli [2]
  MIC: 0.6 µg/mL
Escherichia coli [3]
  MIC: 0.6 µg/mL
Escherichia coli [4]
  MIC: 0.6 µg/mL
Escherichia coli [5]
  MIC: 0.6 µg/mL
Escherichia coli [6]
  MIC: 0.6 µg/mL
Escherichia coli [7]
  MIC: 2.4 µg/mL
Escherichia coli [8]
  MIC: 1.2 µg/mL
Escherichia coli [9]
  MIC: 0.6 µg/mL
Escherichia coli [10]
  MBC: 20 µg/mL (≈ 41.3 µM)
Escherichia coli [11]
  MBC: 20 µg/mL (≈ 41.3 µM)
Escherichia coli [12]
  MBC: 20 µg/mL (≈ 41.3 µM)
Escherichia coli [13]
  MBC: 20 µg/mL (≈ 41.3 µM)
Escherichia coli [14]
  MBC: 10 µg/mL (≈ 20.6 µM)
Escherichia coli [15]
  MBC: 20 µg/mL (≈ 41.3 µM)
Escherichia coli [16]
  MBC: 10 µg/mL (≈ 20.6 µM)
Escherichia coli [17]
  MBC: 20 µg/mL (≈ 41.3 µM)
Escherichia coli [18]
  MBC: 20 µg/mL (≈ 41.3 µM)

## O=C(O)c1cn(C2CC2)c2cc(N3CCNCC3)c(F)cc2c1=O
Escherichia coli [19]
  Activity: Active
Escherichia coli [20]
  Activity: Active
Escherichia coli [21]
  Activity: Active
Escherichia coli [22]
  Activity: Active

## CCn1cc(C(=O)O)c(=O)c2cc(F)c(N3CCNCC3)cc21 [NORFLOXACIN]
Escherichia coli [1]
  MIC: 0.04 µg/mL
Escherichia coli [2]
  MIC: 0.04 µg/mL
Escherichia coli [3]
  MIC: 0.04 µg/mL
Escherichia coli [4]
  MIC: 0.04 µg/mL
Escherichia coli [5]
  MIC: 0.04 µg/mL
Escherichia coli [6]
  MIC: 0.04 µg/mL
Escherichia coli [7]
  MIC: 0.04 µg/mL
Escherichia coli [8]
  MIC: 0.08 µg/mL
Escherichia coli [9]
  MIC: 0.04 µg/mL
Escherichia coli [23]
  Activity: Active
Escherichia coli [24]
  Activity: Active
Escherichia coli [19]
  Activity: Active
Escherichia coli [20]
  Activity: Active
Escherichia coli [21]
  Activity: Active
Escherichia coli [22]
  Activity: Active
Escherichia coli [25]
  fold change (FC): 10
Escherichia coli [26]
  fold change (FC): 10
Escherichia coli [27]
  fold change (FC): 10
Escherichia coli [28]
  fold change (FC): 10
Escherichia coli [29]
  fold change (FC): 10
Escherichia coli [30]
  fold change (FC): 10
Escherichia coli [31]
  fold change (FC): 10
Escherichia coli [32]
  fold change (FC): 10
Escherichia coli [33]
  fold change (FC): 10
Escherichia coli [34]
  fold change (FC): 10
Escherichia coli [10]
  MBC: 0.32 µg/mL (≈ 1 µM)
Escherichia coli [11]
  MBC: 0.32 µg/mL (≈ 1 µM)
Escherichia coli [12]
  MBC: 0.32 µg/mL (≈ 1 µM)
Escherichia coli [13]
  MBC: 0.32 µg/mL (≈ 1 µM)
Escherichia coli [14]
  MBC: 0.16 µg/mL (≈ 0.501 µM)
Escherichia coli [15]
  MBC: 0.16 µg/mL (≈ 0.501 µM)
Escherichia coli [16]
  MBC: 0.16 µg/mL (≈ 0.501 µM)
Escherichia coli [17]
  MBC: 0.32 µg/mL (≈ 1 µM)
Escherichia coli [18]
  MBC: 0.16 µg/mL (≈ 0.501 µM)

## O=C(N[C@H](CO)[C@H](O)c1ccc([N+](=O)[O-])cc1)C(Cl)Cl
Escherichia coli [35]
  Activity: inactive
Escherichia coli [36]
  Activity: inactive
Escherichia coli [37]
  Activity: inactive
Escherichia coli [38]
  Activity: inactive

## CCn1cc(C(=O)O)c(=O)c2cc3c(cc21)OCO3
Escherichia coli [19]
  Activity: Active
Escherichia coli [20]
  Activity: Active
Escherichia coli [21]
  Activity: Active
Escherichia coli [22]
  Activity: Active

## c1ccc(-c2ccccn2)nc1 [DIPYRIDYL]
Escherichia coli [1]
  MIC: 500 µM
Escherichia coli [2]
  MIC: 500 µM
Escherichia coli [3]
  MIC: 500 µM
Escherichia coli [4]
  MIC: 500 µM
Escherichia coli [5]
  MIC: 500 µM
Escherichia coli [6]
  MIC: 500 µM
Escherichia coli [7]
  MIC: 500 µM
Escherichia coli [8]
  MIC: 500 µM
Escherichia coli [9]
  MIC: 500 µM

## CC1(C)S[C@@H]2[C@H](NC(=O)[C@H](N)c3ccccc3)C(=O)N2[C@H]1C(=O)O [AMPICILLIN]
Escherichia coli [1]
  MIC: 15 µg/mL
Escherichia coli [2]
  MIC: 15 µg/mL
Escherichia coli [3]
  MIC: 15 µg/mL
Escherichia coli [4]
  MIC: 15 µg/mL
Escherichia coli [5]
  MIC: 15 µg/mL
Escherichia coli [6]
  MIC: 15 µg/mL
Escherichia coli [7]
  MIC: 15 µg/mL
Escherichia coli [8]
  MIC: 30 µg/mL
Escherichia coli [9]
  MIC: 15 µg/mL
Escherichia coli [10]
  MBC: 80 µg/mL (≈ 229 µM)
Escherichia coli [11]
  MBC: 80 µg/mL (≈ 229 µM)
Escherichia coli [12]
  MBC: 80 µg/mL (≈ 229 µM)
Escherichia coli [13]
  MBC: 80 µg/mL (≈ 229 µM)
Escherichia coli [14]
  MBC: 20 µg/mL (≈ 57.2 µM)
Escherichia coli [15]
  MBC: 80 µg/mL (≈ 229 µM)
Escherichia coli [16]
  MBC: 40 µg/mL (≈ 114 µM)
Escherichia coli [17]
  MBC: 80 µg/mL (≈ 229 µM)
Escherichia coli [18]
  MBC: 80 µg/mL (≈ 229 µM)
